Active and inactive are the calls of the source. No cut-off for these calls is given here.

Data set [1] concerns MDA-MB-231. Description: Induction of apoptosis in human MDA-MB-231 cells assessed as late apoptotic cells at 640 nM incubated for 12 hrs by annexin V-FITC/PI based flow cytometric analysis (reference value: 0.7%). The data set is classed as functional. An outline of the steps:
(§1)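 Cells exposed to compound or 0.1% DMSO for 12 h at 37°C, then resuspended in PBS at 1×10^5 cells/mL. Stained with annexin V-FITC and PI for 20 min at room temperature in the dark, then analysed by flow cytometry. Quadrant percentages reported: lower right early apoptotic, upper right late apoptotic. n = 4, mean ± SD.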

For data set [2], the system named is MDA-MB-231. Description: Induction of apoptosis in human MDA-MB-231 cells assessed as early apoptotic cells at 160 nM incubated for 12 hrs by annexin V-FITC/PI based flow cytometric analysis (reference value: 1.2%). Format: functional. An outline of the steps: as §1
A general note: Flow cytometry measures light scatter and fluorescence of single cells or particles in a stream.

For data set [3], the system named is MDA-MB-231. Briefly: Induction of apoptosis in human MDA-MB-231 cells assessed as early apoptotic cells at 320 nM incubated for 12 hrs by annexin V-FITC/PI based flow cytometric analysis (reference value: 1.2%). Format: functional. A digest of the protocol: as §1
For data set [4], the system named is MDA-MB-231. Briefly: Inhibition of colony formation in human MDA-MB-231 cells at 160 to 640 nM treated for 24 hrs and incubated for 2 weeks by crystal violet staining based assay. Format: functional, cell-based. The following applies: dose 160-640 nM. An outline of the steps:
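MDA-MB-231 cells seeded at 1000 per well and left 24 h. Treated with DMSO vehicle or compound for 24 h, then grown two weeks with medium changed twice weekly. Colonies fixed in 4% paraformaldehyde and stained with 0.05% crystal violet. Result expressed as % of vehicle. n = 4.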

For data set [5], the system named is MDA-MB-231. Briefly: Induction of apoptosis in human MDA-MB-231 cells assessed as late apoptotic cells at 320 nM incubated for 12 hrs by annexin V-FITC/PI based flow cytometric analysis (reference value: 0.7%). Format: functional. A digest of the protocol:
as §1

Data set [6] deals with MDA-MB-231. Briefly: Antiproliferative activity against human MDA-MB-231 cells after 24 hrs by MTT assay relative to control. The data set is classed as functional. A digest of the protocol:
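MDA-MB-231 cells kept in DMEM with 10% FBS at 37°C, 5% CO2. Seeded at 5×10^3 cells/well and left 24 h, then exposed to compounds at 0.078-10 µM for 24 h. 0.1% DMSO served as the vehicle control. MTT added for 4 h, formazan dissolved in DMSO, absorbance read at 570 nm. IC50 derived. Each run in triplicate, repeated at least three times.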
On the technique in general: Tetrazolium assays rely on reduction of a dye to a coloured formazan, in cell work by metabolically active cells.

For data set [7], the target named is T1, Glutaminase kidney isoform, mitochondrial (Homo sapiens) (UniProt O94925).
T1 sequence (whole entry): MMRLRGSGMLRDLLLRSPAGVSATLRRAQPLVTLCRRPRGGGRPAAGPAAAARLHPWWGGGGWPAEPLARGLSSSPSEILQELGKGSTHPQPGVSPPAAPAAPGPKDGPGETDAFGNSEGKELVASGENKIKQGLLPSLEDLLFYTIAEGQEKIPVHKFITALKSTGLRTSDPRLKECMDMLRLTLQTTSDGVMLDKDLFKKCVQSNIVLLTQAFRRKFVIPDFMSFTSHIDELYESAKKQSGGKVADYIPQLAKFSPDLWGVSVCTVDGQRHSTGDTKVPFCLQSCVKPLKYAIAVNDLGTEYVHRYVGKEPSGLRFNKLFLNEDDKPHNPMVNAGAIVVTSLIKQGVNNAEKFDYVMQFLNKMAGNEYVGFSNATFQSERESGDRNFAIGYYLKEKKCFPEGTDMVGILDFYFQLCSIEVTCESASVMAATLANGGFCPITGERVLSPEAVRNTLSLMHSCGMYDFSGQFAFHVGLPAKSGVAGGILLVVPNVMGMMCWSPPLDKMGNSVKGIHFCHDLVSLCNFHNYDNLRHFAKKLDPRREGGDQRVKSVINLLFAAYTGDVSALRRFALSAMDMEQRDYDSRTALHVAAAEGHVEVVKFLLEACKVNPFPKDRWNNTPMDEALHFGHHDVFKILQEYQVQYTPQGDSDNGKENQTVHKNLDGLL
Description: Inhibition of human GLS1 at 10 uM relative to control. A digest of the protocol:
(§2)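 Human GLS1 hydrolase activity measured with a commercial GLS1 inhibitor screening kit, following the manufacturer's protocol. Single-point screening was run at 10 μM.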

Data set [8] concerns MDA-MB-231. Description: Induction of apoptosis in human MDA-MB-231 cells assessed as necrotic cells at 320 nM incubated for 12 hrs by annexin V-FITC/PI based flow cytometric analysis (reference value: 0.1%). The data set is classed as functional. A digest of the protocol:
as §1

Data set [9] concerns MDA-MB-231. Briefly: Induction of apoptosis in human MDA-MB-231 cells assessed as early apoptotic cells at 640 nM incubated for 12 hrs by annexin V-FITC/PI based flow cytometric analysis (reference value: 1.2%). The data set is classed as functional. An outline of the steps:
as §1

Data set [10] has as its system MDA-MB-231. Briefly: Induction of apoptosis in human MDA-MB-231 cells assessed as increase in cleaved caspase-9 expression after 12 hrs by Western blotting analysis. The data set is classed as functional, cell-based. The settings on record: dose 160-640 nM. A digest of the protocol:
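MDA-MB-231 cells exposed to graded concentrations or 0.1% DMSO; the methods state 24 h, the legend 12 h. Lysed in RIPA, 80 µg protein per lane on SDS-PAGE and transferred to PVDF. Probed overnight at 4°C for caspase-3, cleaved caspase-3, caspase-9 and cleaved caspase-9, with GAPDH as loading control. HRP secondaries, ECL detection, densitometry. n = 4.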
On the technique in general: A western blot detects proteins with antibodies after separation by electrophoresis.

For data set [11], the target named is T1, Glutaminase kidney isoform, mitochondrial (Homo sapiens). Description: Potency index, ratio of WA IC50 to compound IC50 for inhibition of human GLS1. An outline of the steps:
as §2

In data set [12] the test system is MDA-MB-231. Briefly: Induction of apoptosis in human MDA-MB-231 cells assessed as viable cells at 640 nM incubated for 12 hrs by annexin V-FITC/PI based flow cytometric analysis (reference value: 98.1%). The data set is classed as functional. The settings on record: read-out: Activity. A digest of the protocol: as §1
Data set [13] in a line: Toxicity in BALB/c nude mouse xenografted with human MDA-MB-231 cells assessed as liver tissue damage at 25 to 50 mg/kg, ip administered every 3 days for 4 weeks. Format: organism-based. The following applies: in vivo, 672 h, dose 25-50 mg/kg. A digest of the protocol: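 Xenograft-bearing nude mice (MDA-MB-231, s.c. right flank, treated from about 100 mm³) received 25 or 50 mg/kg i.p. every three days for four weeks. At the end mice were euthanized, and visceral organs were fixed in 4% paraformaldehyde for histopathology.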

Regarding `CC(=O)O[C@H]1C=C([C@H](C)[C@H]2CC(C)=C(C)C(=O)O2)[C@@]2(C)CC[C@H]3[C@@H](C[C@H]4O[C@]45[C@@H](OC(=O)CCCC(=O)Nc4ccc(N6CCOCC6)c(F)c4)C=CC(=O)[C@]35C)[C@@]12O`, the Activity is reported as 11.7% with MDA-MB-231 [1]; 2.6% in the data set on MDA-MB-231 [2]; 16.7% with MDA-MB-231 [3]; 2.9% in the data set on MDA-MB-231 [5]; 0.1% with MDA-MB-231 [8]; 28.5% with MDA-MB-231 [9]. Also, the Activity result in the data set with MDA-MB-231 [10] is “Dose-Dependent Effect”; in data set [13], “Non-Toxic”. Besides, the inhibition result in the data set with MDA-MB-231 [4] was “Active”. For the same compound, in the data set on MDA-MB-231 [6], the “inhibition (INH)” value worked out at 95.2%. This compound also yielded an inhibition in data set [7] of 87.2%. The Ratio IC50 in data set [11] was determined as 20. Also, the viability at 0.64 µM with MDA-MB-231 [12] turned out to be 59.7%.

One may read the inhibition as the share of the control response that was lost under treatment.

The record behind these values is ChEMBL document CHEMBL4811218, “Discovery and optimization of withangulatin A derivatives as novel glutaminase 1 inhibitors for the treatment of triple-negative breast cancer” (Eur J Med Chem, 2021).
